From ChEMBL document CHEMBL1149606, “Synthesis, 3D-QSAR, and docking studies of 1-phenyl-1H-1,2,3-triazoles as selective antagonists for beta3 over alpha1beta2gamma2 GABA receptors” (Bioorg Med Chem, 2007) come the findings set out here.

As a reminder, the pKi is −log10 of the Ki, conventionally taken in molar units.

The species entered for test [1] is Homo sapiens. As to the kind of experiment: Selectivity for human GABA-beta-3 receptor over human GABA alpha-1-beta-2-gamma-2 receptor. A digest of the protocol: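 Selectivity from [³H]EBOB competition binding run separately on each receptor. β3 assay: membranes (50 µg protein) from hygromycin-selected Drosophila S2 cells stably expressing human β3, copper sulfate-induced 24 h before harvest; 0.5 nM [³H]EBOB, 10 mM Na phosphate/300 mM NaCl pH 7.5, 22 °C, 70 min. α1β2γ2 assay: membranes (150 µg) from stable HEK-293 cells; 1 nM [³H]EBOB, 50 mM Na phosphate/200 mM NaCl pH 7.4, 25 °C, 90 min. Both assays: GF/B filtration, scintillation counting, nonspecific binding with 5 µM EBOB, ≥3 repeats, probit IC50, then Cheng–Prusoff Ki (Kd 5.0 and 10.7 nM).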

For test [2], the target named is GABA A receptor alpha-1/beta-2/gamma-2 (Homo sapiens). As to the kind of experiment: Displacement of [3H]EBOB from human recombinant GABA alpha-1-beta-2-gamma-2 receptor expressed in HEK293 cells. On the technique in general: In a radioligand displacement assay an active substance lowers the binding of a labelled ligand.
Test [3] concerns the target T1, Gamma-aminobutyric acid receptor subunit beta-3 (Homo sapiens, UniProt P28472).
T1 sequence (P28472 whole entry): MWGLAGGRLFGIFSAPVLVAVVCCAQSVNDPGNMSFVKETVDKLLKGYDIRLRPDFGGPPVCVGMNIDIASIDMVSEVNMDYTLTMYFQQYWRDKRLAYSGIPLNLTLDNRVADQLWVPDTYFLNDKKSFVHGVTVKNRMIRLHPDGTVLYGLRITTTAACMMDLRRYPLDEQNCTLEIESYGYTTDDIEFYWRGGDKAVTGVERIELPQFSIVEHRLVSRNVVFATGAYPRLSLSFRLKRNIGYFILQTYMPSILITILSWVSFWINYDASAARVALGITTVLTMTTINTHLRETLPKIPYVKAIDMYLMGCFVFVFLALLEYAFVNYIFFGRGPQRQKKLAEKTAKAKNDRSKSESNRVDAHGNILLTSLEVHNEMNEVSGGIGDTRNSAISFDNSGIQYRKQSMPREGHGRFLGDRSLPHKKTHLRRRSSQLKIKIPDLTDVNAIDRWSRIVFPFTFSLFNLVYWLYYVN
As to the kind of experiment: Displacement of [3H]EBOB from human recombinant GABAbeta3 receptor expressed in HEK293 cells. The test is classed as cell-based.

In test [4] the test system is Musca domestica. Nature of the test: Insecticidal activity against house fly WHO/SRS assessed as mortality after 24 hrs. The test is classed as functional. A digest of the protocol:
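Adult female houseflies, 3–5 days post-emergence, pretreated with piperonyl butoxide (10 µg in 1 µL acetone) 1 h before topical thoracic dosing of compound in 1 µL acetone at several doses; 30 flies per dose, kept at 25 °C with sugar and water. Mortality read at 24 h, three repeats; LD50 by probit on mean mortality.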

The structures appear in SMILES notation. pKi: −log10 of the molar value.

As for `CCCCc1cn(-c2c(Cl)cc(C(F)(F)F)cc2Cl)nn1`, the Ratio Ki in test [1] was determined as 362. Moreover, in test [2], the pKi was 6.00.
The matching figures for `CCCCc1cnnn1-c1c(Cl)cc(Br)cc1Cl`: more than 11.7 and less than 5.04.
On to `CCCc1nnn(-c2c(Cl)cc(C(F)(F)F)cc2Cl)c1CCl`, for which the Ratio Ki in test [1] stood at 403. Further, the pKi was 9.18 in test [3] and 6.58 in test [2]. For the same molecule, the LD50 in test [4] was 5.17 pmol.
For `CCCc1nnn(-c2c(Cl)cc(C(F)(F)F)cc2Cl)c1CCC`, in test [1], the Ratio Ki is more than 71.5. Moreover, the pKi is 6.89 in test [3] and less than 5.04 in test [2].
As to `CC(C)(C)c1cn(-c2c(Cl)cc(C(F)(F)F)cc2Cl)nn1`, the Ratio Ki in test [1] turned out to be 470. Besides, the LD50 in test [4] stood at 1.86 pmol. Also, in test [2], the pKi is 6.41.
`CCCCc1cnnn1-c1c(Cl)cccc1Cl`: in test [1], the Ratio Ki is more than 4.46. Besides, the negative logarithm of the Ki (pKi) in test [2] is less than 5.04.
Turning to `CCCc1c(C)nnn1-c1c(Cl)cc(C(F)(F)F)cc1Cl`, the Ratio Ki in test [1] is more than 17. Moreover, the pKi in test [3] is 6.27; in test [2] it was less than 5.04.
Consider `CCCc1cn(-c2c(Cl)cc(C(F)(F)F)cc2Cl)nn1`, for which the Ratio Ki in test [1] amounted to 220. For the same molecule, the pKi in test [2] was 6.33.
`CCCc1nnn(-c2c(Cl)cc(C(F)(F)F)cc2Cl)c1CC`: the Ratio Ki in test [1] was more than 1130. Further, the negative logarithm of the Ki (pKi) in test [3] is 8.09; in test [2], less than 5.04.
For `CCCc1c(CC)nnn1-c1c(Cl)cc(C(F)(F)F)cc1Cl` the same measures were more than 194, 7.33 and less than 5.04.
In the case of `CCCCCCc1cn(-c2c(Cl)cc(C(F)(F)F)cc2Cl)nn1`, the Ratio Ki in test [1] came to 5.05. Moreover, the pKi in test [2] is 5.70.
For `CCCCc1cn(-c2ccc(Br)cc2)nn1` the same measures were more than 2.87 and less than 5.04.
In the case of `FC(F)(F)c1cc(Cl)c(-n2cc(C3CCCCC3)nn2)c(Cl)c1`, the Ratio Ki in test [1] worked out at 127. For the same molecule, the negative logarithm of the Ki (pKi) in test [2] is 5.82.
On to `CCCc1c(CO)nnn1-c1c(Cl)cc(C(F)(F)F)cc1Cl`, for which the Ratio Ki in test [1] is more than 2.65. The pKi was 5.46 in test [3] and less than 5.04 in test [2].
In the case of `CCCc1cnnn1-c1c(Cl)cc(C(F)(F)F)cc1Cl`, the Ratio Ki in test [1] was more than 12.1. For the same molecule, in test [2], the pKi was less than 5.04.
For `CCCCc1cn(-c2c(Cl)cc(Br)cc2Cl)nn1` the same measures were more than 293 and less than 5.04.
For `CCCCc1cnnn1-c1ccc(Br)cc1` the same measures were more than 3.35 and less than 5.04.
Take `CCc1nnn(-c2c(Cl)cc(C(F)(F)F)cc2Cl)c1CC`: the negative logarithm of the Ki (pKi) in test [3] was 8.37.
As for `C#Cc1cc(Cl)c(-n2cc(CCCC)nn2)c(Cl)c1`, in test [1], the Ratio Ki is more than 264. Further, the pKi in test [2] is less than 5.04.
The matching figures for `FC(F)(F)c1cc(Cl)c(-n2cc(CCCCl)nn2)c(Cl)c1`: 378 and 6.21.
For the molecule `CCCCCCc1cnnn1-c1c(Cl)cc(C(F)(F)F)cc1Cl`, the Ratio Ki in test [1] is more than 10.6. Also, the pKi in test [2] was less than 5.04.
For the molecule `CCCc1nnn(-c2c(Br)cc(C(F)(F)F)cc2Br)c1C`, the Ratio Ki in test [1] was more than 673. Moreover, the pKi is 7.87 in test [3] and less than 5.04 in test [2].
For `CCCc1nnn(-c2c(Cl)cc(C(F)(F)F)cc2Cl)c1C`, the Ratio Ki in test [1] was 166. Also, the negative-log Ki (pKi) was 8.71 in test [3] and 6.49 in test [2].
As to `FC(F)(F)c1cc(Cl)c(-n2cc(-c3ccccc3)nn2)c(Cl)c1`, the Ratio Ki in test [1] is more than 71.5. The pKi in test [2] is less than 5.04.
For the molecule `CCc1c(C)nnn1-c1c(Cl)cc(C(F)(F)F)cc1Cl`, in test [3], the negative logarithm of the Ki (pKi) was 7.15.
With `CCCCc1cn(-c2c(Cl)cc(Cl)cc2Cl)nn1`, the Ratio Ki in test [1] is more than 111. Besides, the pKi in test [2] is less than 5.04.
The matching figures for `CCCCCc1cnnn1-c1c(Cl)cc(C(F)(F)F)cc1Cl`: more than 6.58 and less than 5.04.
Regarding `CCCCc1cnnn1-c1ccc(C(F)(F)F)cc1`, the Ratio Ki in test [1] is more than 1.73. In test [2], the pKi is less than 5.04.
For `C#Cc1ccc(-n2nncc2CCCC)cc1` the same measures were more than 1.21 and less than 5.04.
The matching figures for `CCCCc1cnnn1-c1c(Cl)cc(Cl)cc1Cl`: more than 2.24 and less than 5.04.
For `CCCCc1cn(-c2c(Cl)cccc2Cl)nn1` the same measures were more than 2.6 and less than 5.04.
Turning to `CCCCCc1cn(-c2c(Cl)cc(C(F)(F)F)cc2Cl)nn1`, the Ratio Ki in test [1] turned out to be 50. Further, the negative-log Ki (pKi) in test [2] is 5.86.
Take `FC(F)(F)c1cc(Cl)c(-n2nncc2-c2ccccc2)c(Cl)c1`: in test [1], the Ratio Ki was more than 19.3. Also, in test [2], the pKi is less than 5.04.
As to `CCCc1c(CCl)nnn1-c1c(Cl)cc(C(F)(F)F)cc1Cl`, in test [1], the Ratio Ki was more than 137. Also, the values for the negative logarithm of the Ki (pKi) in test [3] and in test [2] were 7.18 and less than 5.04, respectively.
Take `Nc1c(-c2ccccc2)nnn1-c1c(Cl)cc(C(F)(F)F)cc1Cl`: the Ratio Ki in test [1] came out at 57.1. Besides, the pKi in test [2] is 5.94.
Consider `CCCc1nnn(-c2c(Cl)cc(C(F)(F)F)cc2Cl)c1CO`, for which the Ratio Ki in test [1] was 153. Further, the pKi in test [3] is 8.60; in test [2], 6.41.
The matching figures for `CCc1nnn(-c2c(Cl)cc(C(F)(F)F)cc2Cl)c1C`: 150, 8.15 and 5.97.
